Screening data deposited in PubChem by Sanford-Burnham Center for Chemical Genomics.
mIAP block – mouse IAP inhibition. purified mouse IAP, CDP-Star luminescence, 30 min. inhibition, % at 10 µM. AID 2806. actives 0.2% (n = 330,000);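 active = inhibition of at least 40% at 10 µM in the primary screen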
bIAP activator – increases bovine intestinal alkaline phosphatase activity | activation factor at 20 µM | actives 0.17% (n = 200,000) | purified bovine IAP, CDP-star luminescence, 30 min; hits give high values; fold of DMSO-control signal, blank-subtracted;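 active = activation factor of 2 or more at 20 µM, a signal rise over negative controls twice the positive control's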
hIAP block – human IAP inhibition. actives 0.12% (n = 330,000). P09923. purified IAP, CDP-Star luminescence, 30 min. inhibition, % at 10 µM;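 active = inhibition reaching a set limit with compound at 10 µM in the primary screen, cut at about 35% in these data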
bIAP inh – blocks bovine intestinal alkaline phosphatase activity; inhibition, % at 20 µM; purified bovine IAP, CDP-star luminescence, 30 min; AID 1019; 190,000 tested, under 10 active;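 active = over 50% inhibition of intestinal alkaline phosphatase at 20 µM in the single-dose screen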
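Assay system – bovine IAP enzyme · Quantity – bovine IAP at 1/65,000,000 final dilution · Detection – CDP-star luminescence signal · Times – 30 min reaction at room temperature · Also added – CDP-star substrate at 30 µM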
hIAP act – increases human intestinal alkaline phosphatase activity | AID 2524 | activation factor at 10 µM | purified human IAP, CDP-Star luminescence, 30 min; hits give high values; 1 = vehicle-only enzyme, 0 = enzyme-free background | actives 0.16% (n = 330,000);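 active = activation factor of the enzyme at least 2-fold when tested at 20 µM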
mIAP activ – mouse IAP activation; actives 0.24% (n = 330,000); activation factor at 10 µM; muIAP, CDP-Star luminescence, 30 min; hits give high values; 1 = vehicle-only enzyme signal, 0 = enzyme-free wells;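 active = activation factor of at least 2 at 20 µM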
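Assay system: mouse IAP enzyme; reagent: chemiluminescent substrate CDP-Star; dosing: test compounds delivered from DMSO solution; schedule: 30 min at room temperature; measured by: luminescence from enzymatic CDP-Star hydrolysis; controls: DMSO-only wells and no-enzyme negative control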
mIAP inh confirm – mouse IAP inhibition confirmation | actives 4.7% (n = 11,000) | purified mouse IAP, CDP-Star luminescence, 30 min | AID 434971 | shares compounds with mIAP block | inhibition, % at 10 µM;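 active = inhibition of at least 40% at 10 µM in either of the two replicates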
Hits are given with their value; n = inactive; x = no result given. An excerpt weighted towards active compounds, which were near 0.79% of everything screened.

SMILES | mIAP block | bIAP activator | hIAP block | bIAP inh | hIAP act | mIAP activ | mIAP inh confirm
O=C(NCCc1ccc(Cl)cc1)Nc1ccc(F)cc1 | n | n | n | n | n | n | x
O=C(Nc1cccc(F)c1)c1ccc(-c2ccccc2C(F)(F)F)o1 | x | n | x | n | x | x | x
O=C(CN1C(=O)/C(=C/c2ccco2)SC1=S)Nc1ccc(O)c(C(=O)O)c1 | 74.6 | x | n | x | n | n | 75.8
Cc1cc(C)c(S(=O)(=O)Nc2ccc(O)c(Sc3ncn[nH]3)c2)cc1C | 79 | x | n | x | n | n | 86
COc1cccc(C(C)NC(=O)Nc2cccc(C(F)(F)F)c2)c1 (centres undefined) | n | n | n | n | n | 5.3 | n
O=C(CCN1C(=O)/C(=C/c2ccccc2)SC1=S)NC1CCS(=O)(=O)C1 (centres undefined) | n | x | n | x | n | n | x
